# In ChEMBL document CHEMBL1140942, “Novel pyrrolidine ureas as C-C chemokine receptor 1 (CCR1) antagonists” (J Med Chem, 2009):
# Calls of active or inactive are those of the source. No cut-off for these calls is given here.
# Tests used:
# [1] = Metabolic stability in human liver microsomes assessed as compound remaining at 1 uM after 30 mins by LC/MS; assay type: ADME, Microsome; settings: read-out: Stability
# Method in brief: (§1)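 Compound at 1 µM incubated with rat or human liver microsomes (300 nM cytochrome P450) in phosphate buffer pH 7.4 with 1 mM NADPH for 30 min at 37 °C. Stopped with acetonitrile and centrifuged. Percent remaining at 30 min determined by LC/MS.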
# [2] = Metabolic stability in rat liver microsomes assessed as compound remaining at 1 uM after 30 mins by LC/MS; assay type: ADME, Microsome; settings: read-out: Stability; method in brief: as §1
# [3] = molecular target: T1, C-C chemokine receptor type 1 (Homo sapiens, UniProt P32246); assay: Displacement of [125I]MIP-1-alpha from human recombinant CCR1 expressed in HEK293 cells; assay type: cell-based
# T1 sequence (P32246 whole entry): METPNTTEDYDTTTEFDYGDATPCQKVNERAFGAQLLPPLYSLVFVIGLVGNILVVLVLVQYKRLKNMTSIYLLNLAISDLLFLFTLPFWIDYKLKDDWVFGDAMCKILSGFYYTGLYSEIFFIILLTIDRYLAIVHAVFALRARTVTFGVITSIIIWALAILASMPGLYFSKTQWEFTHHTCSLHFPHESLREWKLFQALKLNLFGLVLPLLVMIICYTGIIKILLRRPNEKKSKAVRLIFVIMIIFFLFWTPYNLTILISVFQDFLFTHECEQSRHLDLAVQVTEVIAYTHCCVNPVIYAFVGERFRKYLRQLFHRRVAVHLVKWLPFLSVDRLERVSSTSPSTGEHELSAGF
# Method in brief: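 Scintillation proximity binding in 384-well format. Membranes (50 µg/mL) were mixed with SPA beads (10 mg/mL) in buffer of 130 mM NaCl, 5 mM KCl, 1 mM MnCl₂, 50 mM Tris HCl pH 7.4 and 0.1% BSA. Varied compound concentrations added with [¹²⁵I]MIP-1α at 0.1 nM final. Plates spun, incubated 4 h, then counted.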
# [4] = Cmax in Sprague-Dawley rat at 5 mg/kg, po; assay type: ADME, organism-based; set-up: dose 5 mg/kg, route oral; settings: in vivo
# Method in brief: (§2)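 Male Sprague-Dawley rats, three to four per compound, given 5 mg/kg by oral gavage in 0.5% methyl cellulose, either singly or in a cassette. Serial blood drawn from an indwelling arterial cannula up to 6 or 24 h. Plasma proteins precipitated, and parent compound quantified by LC/MS/MS.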
# [5] = AUC(0 to 6 hrs) in Sprague-Dawley rat at 5 mg/kg, po; assay type: ADME, organism-based; set-up: time < 6 hr, dose 5 mg/kg, route oral; settings: plasma; method in brief: as §2
# [6] = test system: Rattus norvegicus; assay: (§3) AUC(0 to infinity) in Sprague-Dawley rat at 5 mg/kg, po; assay type: ADME, organism-based, Plasma; set-up: time infinity, dose 5 mg/kg, route oral; settings: in vivo; method in brief: as §2
# [7] = molecular target: C-C chemokine receptor type 2 (Homo sapiens) (UniProt P41597); assay: Inhibition of CCR2b
# [8] = molecular target: T2, C-X-C chemokine receptor type 1 (Homo sapiens) (UniProt P25024); assay: Inhibition of CXCR1
# T2 sequence (whole entry): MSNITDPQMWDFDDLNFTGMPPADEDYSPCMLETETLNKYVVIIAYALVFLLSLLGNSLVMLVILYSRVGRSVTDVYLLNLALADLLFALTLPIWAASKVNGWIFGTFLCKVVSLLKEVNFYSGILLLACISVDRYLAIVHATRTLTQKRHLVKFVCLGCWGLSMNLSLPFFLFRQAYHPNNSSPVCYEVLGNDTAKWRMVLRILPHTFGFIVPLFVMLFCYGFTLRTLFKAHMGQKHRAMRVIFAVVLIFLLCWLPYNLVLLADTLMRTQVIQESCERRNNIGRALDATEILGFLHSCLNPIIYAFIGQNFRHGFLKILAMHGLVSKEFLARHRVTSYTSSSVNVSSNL
# [9] = molecular target: T3, C-C chemokine receptor type 4 (Homo sapiens) (UniProt P51679); assay: Inhibition of CCR4
# T3 sequence (whole entry): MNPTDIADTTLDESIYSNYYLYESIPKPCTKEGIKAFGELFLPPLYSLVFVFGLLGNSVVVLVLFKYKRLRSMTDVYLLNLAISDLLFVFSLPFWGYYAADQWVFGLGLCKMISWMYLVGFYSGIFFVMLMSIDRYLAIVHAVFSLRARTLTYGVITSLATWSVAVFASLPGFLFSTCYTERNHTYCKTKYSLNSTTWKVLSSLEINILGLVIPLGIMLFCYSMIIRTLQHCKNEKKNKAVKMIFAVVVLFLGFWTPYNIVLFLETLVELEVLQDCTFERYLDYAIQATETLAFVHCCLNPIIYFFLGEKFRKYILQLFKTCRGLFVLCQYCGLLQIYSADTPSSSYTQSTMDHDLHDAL
# [10] = molecular target: T4, C-X-C chemokine receptor type 2 (Homo sapiens) (UniProt P25025); assay: Inhibition of CXCR2
# T4 sequence (whole entry): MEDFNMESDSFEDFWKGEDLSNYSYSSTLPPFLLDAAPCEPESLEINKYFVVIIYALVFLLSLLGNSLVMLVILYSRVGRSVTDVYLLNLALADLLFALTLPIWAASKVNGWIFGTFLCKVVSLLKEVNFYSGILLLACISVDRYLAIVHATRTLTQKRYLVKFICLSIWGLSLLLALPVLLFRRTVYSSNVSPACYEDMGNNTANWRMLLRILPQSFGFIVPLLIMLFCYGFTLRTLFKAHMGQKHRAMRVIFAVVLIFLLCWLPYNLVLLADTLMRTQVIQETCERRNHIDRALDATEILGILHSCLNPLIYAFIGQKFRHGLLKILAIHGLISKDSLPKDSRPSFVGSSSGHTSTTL
# [11] = molecular target: T5, CX3C chemokine receptor 1 (Homo sapiens) (UniProt P49238); assay: Inhibition of CX3CR1
# T5 sequence (whole entry): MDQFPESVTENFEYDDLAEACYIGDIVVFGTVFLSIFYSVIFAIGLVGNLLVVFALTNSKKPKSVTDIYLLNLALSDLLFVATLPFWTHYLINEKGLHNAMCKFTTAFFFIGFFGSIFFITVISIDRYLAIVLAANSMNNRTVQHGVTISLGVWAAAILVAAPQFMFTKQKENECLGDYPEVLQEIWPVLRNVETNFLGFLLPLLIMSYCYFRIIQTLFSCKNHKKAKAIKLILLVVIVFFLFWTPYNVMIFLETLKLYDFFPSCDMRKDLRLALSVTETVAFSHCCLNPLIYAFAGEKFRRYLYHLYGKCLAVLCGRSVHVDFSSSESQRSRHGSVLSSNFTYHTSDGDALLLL
# [12] = Oral bioavailability in Sprague-Dawley rat at 5 mg/kg; assay type: ADME, organism-based; settings: in vivo
# Method in brief: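 Oral dosing was 5 mg/kg by gavage in 0.5% methyl cellulose to male Sprague-Dawley rats (three to four), with a 1 mg/kg intravenous dose via indwelling catheter for comparison. Serial arterial-cannula blood sampling. Parent compound in protein-precipitated plasma measured by LC/MS/MS.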
# [13] = molecular target: C-C chemokine receptor type 5 (Homo sapiens) (UniProt P51681); assay: Inhibition of CCR5
# [14] = Half life in Sprague-Dawley rat at 5 mg/kg, po; assay type: ADME, organism-based; set-up: dose 5 mg/kg, route oral; settings: in vivo; method in brief: as §2
# [15] = as §3; assay type: ADME, organism-based, Plasma; set-up: time infinity, dose 5 mg/kg, route oral; settings: Sprague-Dawley, plasma; method in brief: as §2
# C-C chemokine receptor type 2 (Homo sapiens), sequence (P41597 whole entry, looked up): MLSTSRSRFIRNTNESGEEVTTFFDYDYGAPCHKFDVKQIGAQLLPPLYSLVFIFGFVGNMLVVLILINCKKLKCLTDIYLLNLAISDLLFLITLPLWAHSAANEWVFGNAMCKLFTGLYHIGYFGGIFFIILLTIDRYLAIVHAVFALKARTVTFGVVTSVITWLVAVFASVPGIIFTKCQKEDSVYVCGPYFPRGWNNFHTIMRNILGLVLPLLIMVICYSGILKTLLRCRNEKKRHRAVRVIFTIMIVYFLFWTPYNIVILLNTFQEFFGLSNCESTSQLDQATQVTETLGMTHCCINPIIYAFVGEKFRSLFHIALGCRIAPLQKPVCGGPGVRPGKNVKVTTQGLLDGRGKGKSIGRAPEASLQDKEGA
# C-C chemokine receptor type 5 (Homo sapiens), sequence (P51681 whole entry, looked up): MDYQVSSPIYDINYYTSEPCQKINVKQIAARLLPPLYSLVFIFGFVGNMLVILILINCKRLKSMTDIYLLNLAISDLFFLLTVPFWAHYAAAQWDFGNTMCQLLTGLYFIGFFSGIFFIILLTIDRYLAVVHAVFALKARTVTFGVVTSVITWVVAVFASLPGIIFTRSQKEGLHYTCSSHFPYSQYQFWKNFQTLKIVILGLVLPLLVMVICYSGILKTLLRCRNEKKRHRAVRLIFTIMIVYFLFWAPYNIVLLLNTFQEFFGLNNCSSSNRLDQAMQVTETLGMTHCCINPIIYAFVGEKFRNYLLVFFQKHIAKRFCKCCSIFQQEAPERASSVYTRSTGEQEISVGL
Structure (SMILES),IC50 [3] [nM],also measured
CN(Cc1ccc(Cl)cc1)C(=O)[C@H]1CCCN1C(=O)Nc1ccc(C(F)(F)F)cc1F,23,"remaining at 0.5 h, 1 µM [1]: 93%; remaining at 0.5 h, 1 µM [2]: 76%; Cmax [4]: 291 ng/mL; AUC(0-t) at 6 h [5]: 1240 ng·h/mL"
CN(Cc1ccc(F)cc1)C(=O)[C@H]1CCCN1C(=O)Nc1ccc(Cl)cc1,1300,–
CN(Cc1ccc(Cl)cc1)C(=O)[C@H]1CCCN1C(=O)Nc1ccc(Cl)cc1,270,–
CN(Cc1ccc(Cl)cc1)C(=O)[C@H]1CCCN1C(=O)Nc1ccc(C(F)(F)F)cc1,140,"AUC [6]: 9390 ng·h/mL; Activity [7]: inactive; Activity [8]: inactive; Activity [9]: inactive; remaining at 0.5 h, 1 µM [1]: 78%; Activity [10]: inactive; remaining at 0.5 h, 1 µM [2]: 74%; Activity [11]: inactive; bioavailability [12]: 45%; Activity [13]: inactive; Cmax [4]: 834 ng/mL; half-life [14]: 4.4 h"
Cc1cc(CN(C)C(=O)[C@H]2CCCN2C(=O)Nc2ccc(Cl)cc2)ccc1Cl,4000,–
CCN(Cc1ccc(Cl)cc1)C(=O)[C@H]1CCCN1C(=O)Nc1ccc(Cl)cc1,270,–
CN(Cc1ccc(Cl)cc1)C(=O)[C@@H]1CCCN1C(=O)Nc1ccc(C(F)(F)F)cc1,> 28000,–
O=C([C@H]1CCCN1C(=O)Nc1ccc(Cl)cc1)N(CCO)Cc1ccccc1Cl,43000,–
CN(Cc1ccc(C(F)(F)F)cc1)C(=O)[C@H]1CCCN1C(=O)Nc1ccc(Cl)cc1,> 100000,–
CN(Cc1ccc(Cl)cc1)C(=O)C1CCCCN1C(=O)Nc1ccc(C(F)(F)F)cc1 (stereo unspecified),> 28000,–
Cc1ccc(CN(C)C(=O)[C@H]2CCCN2C(=O)Nc2ccc(Cl)cc2)cc1,5700,–
Cc1ccc(NC(=O)N2CCC[C@@H]2C(=O)N(C)Cc2ccc(Cl)cc2)cc1,680,–
CC(c1ccc(Cl)cc1)N(C)C(=O)[C@H]1CCCN1C(=O)Nc1ccc(Cl)cc1 (stereo partly specified),4700,–
COc1ccc(CN(C)C(=O)[C@H]2CCCN2C(=O)Nc2ccc(Cl)cc2)cc1,> 77000,–
Cc1cc(Cl)ccc1CN(C)C(=O)[C@H]1CCCN1C(=O)Nc1ccc(Cl)cc1,> 100000,–
O=C([C@H]1CCCN1C(=O)Nc1ccc(Cl)cc1)N(CCO)Cc1cccc(Cl)c1,> 100000,–
CN(Cc1ccc(Cl)cc1)C(=O)[C@H]1CCCN1C(=O)Nc1ccc(F)cc1,700,–
CN(Cc1ccc(Cl)cc1)C(=O)[C@H]1CCCN1C(=O)Nc1ccc(C(F)(F)F)cc1Cl,120,"remaining at 0.5 h, 1 µM [1]: 73%; remaining at 0.5 h, 1 µM [2]: 68%; Cmax [4]: 437 ng/mL; AUC(0-t) at 6 h [5]: 2060 ng·h/mL"
Cc1cc(C(F)(F)F)ccc1NC(=O)N1CCC[C@@H]1C(=O)N(C)Cc1ccc(Cl)cc1,50,"remaining at 0.5 h, 1 µM [1]: 58%; remaining at 0.5 h, 1 µM [2]: 81%; Cmax [4]: 699 ng/mL; AUC(0-t) at 6 h [5]: 2590 ng·h/mL"
CCCN(Cc1ccc(Cl)cc1)C(=O)[C@H]1CCCN1C(=O)Nc1ccc(Cl)cc1,3600,–
COc1ccc(NC(=O)N2CCC[C@@H]2C(=O)N(C)Cc2ccc(Cl)cc2)cc1,290,–
CN(Cc1ccc(Cl)cc1)C(=O)[C@H]1CCN1C(=O)Nc1ccc(C(F)(F)F)cc1,> 100000,–
Cc1cc(C(F)(F)F)cc(C)c1NC(=O)N1CCC[C@@H]1C(=O)N(C)Cc1ccc(Cl)cc1,11,"AUC(0-inf) [15]: 611 ng·h/mL; remaining at 0.5 h, 1 µM [1]: 74%; remaining at 0.5 h, 1 µM [2]: 84%; Cmax [4]: 195 ng/mL"
CN(Cc1ccc(Cl)cc1)C(=O)[C@H]1CCCN1C(=O)Nc1cccc(C(F)(F)F)c1,2950,–
CN(Cc1ccc(C#N)cc1)C(=O)[C@H]1CCCN1C(=O)Nc1ccc(Cl)cc1,> 13000,–
CN(Cc1ccc(Cl)cc1)C(=O)[C@H]1CCCN1C(=O)Nc1ccc(C#N)cc1,720,–
O=C(NCc1ccc(Cl)cc1)[C@H]1CCCN1C(=O)Nc1ccc(Cl)cc1,> 75000,–
O=C([C@H]1CCCN1C(=O)Nc1ccc(Cl)cc1)N(CCO)Cc1ccc(Cl)cc1,540,–
